Test [1] deals with dT21 (DNA, single strand) TTTTTTTTTTTTTTTTTTTTT
The test is described as follows: fluorescence light-up. Particulars: 60 mM KCl; 10 mM Tris-HCl, pH 7.4.

The subject of test [2] is MCF-7 cells. The test is described as follows: BRACO19 displacement in stained cells, confocal imaging. It is filed as cell-based, human. Particulars: ligand 5 μM, BRACO19 0–15 μM. In short, it runs like this: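 MCF-7 cells were stained with the test compound (5 μM) plus increasing BRACO19 (0–15 μM) for displacement. Images were taken by laser-scanning confocal microscopy with 488 nm excitation. A parallel solution assay followed fluorescence of the compound (5 μM) bound to nucleic acid under the same BRACO19 range.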

The test system of test [3] is G4-DNA (c-MYC promoter, telomeric) versus other nucleic acids. Description: Selectivity screening by induced fluorescence with 20 nucleic acids. The test is classed as binding. Particulars: 5 μM ligand, 18 μM nucleic acid, Tris–HCl pH 7.4, 60 mM KCl. In short, it runs like this: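 For induced-fluorescence selectivity, the test compound (5 μM) was mixed with each nucleic acid (18 μM) in 10 mM Tris–HCl (pH 7.4) with 60 mM KCl. Emission was recorded on a fluorescence spectrometer against compound alone without DNA. Samples were also viewed under 302 nm UV illumination.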

Take `CN1C(=Cc2cc[n+](C)c3ccccc23)Sc2ccccc21` [TO, thiazole orange]: the binding entry in test [1] is on record as “weak”. The “Fluorescence change in stained cells after BRACO19 treatment” value in test [2] was “not obvious”. The “Selectivity toward G4-DNA structures by induced fluorescence” value in test [3] was “non-selective”.

These data come from PMC8887543 (Nucleic Acids Research, 2022).
